Test results taken from ChEMBL document CHEMBL1153030, “Synthesis, structural characterisation and biological evaluation of fluorinated analogues of resveratrol” (Bioorg Med Chem, 2009).

Legend:
[1] = test system: MCF7; assay: Antiproliferative activity against human MCF7 cells assessed as cell growth at 100 uM after 48 hrs by alamar blue assay; format: functional; conditions: MCF7, 48 h, read-out: Activity
Outline: (§1)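 DTP three cell line one-dose prescreen: MCF7 (breast), NCI-H460 (lung), SF-268 (CNS). Cells inoculated and preincubated in microtiter plate, then single concentration of test agent added, 48 h incubation. Alamar blue endpoint. Growth expressed as percent of untreated control cells.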

[2] = test system: NCI-H460; assay: Antiproliferative activity against human NCI-H460 cells assessed as cell growth at 100 uM after 48 hrs by alamar blue assay; format: functional; conditions: NCI-H460, 48 h, read-out: Activity; outline: as §1
[3] = test system: SF-268; assay: Antiproliferative activity against human SF268 cells assessed as cell growth at 100 uM after 48 hrs by alamar blue assay; format: functional; conditions: SF-268, 48 h, read-out: Activity; outline: as §1
[4] = Antiproliferative activity against MRP1-expressing human DLKP cells assessed as cell proliferation at 5 uM after 5 days by acid phosphatase assay; format: functional; conditions: 120 h, read-out: Activity
Outline: (§2)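 Cell lines DLKP, DLKP-A and HT-144, seeded at 1 × 10³ cells/well (DLKP and DLKP-A) or 3 × 10³ cells/well (HT-144, higher density needed for cell-contact-dependent growth). 5 day drug exposure. Compounds tested alone and in combination with the P-gp/MRP1 substrate epirubicin. Read-out is cell proliferation (%) relative to untreated control.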

[5] = Antiproliferative activity against MRP1-expressing human DLKP cells after 5 days by acid phosphatase assay; format: functional, cell-based; conditions: 120 h; outline: as §2
[6] = Antiproliferative activity against P-gp expressing human DLKP-A cells after 5 days by acid phosphatase assay; format: functional, cell-based; conditions: 120 h; outline: as §2
[7] = test system: HT-144; assay: Antiproliferative activity against human HT144 cells after 5 days by acid phosphatase assay; format: functional, cell-based; conditions: HT-144, 120 h; outline: as §2
[8] = Solubility in DMSO-containing medium; format: physicochemical
Outline: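 Compounds were solubilised in a minimum amount of DMSO, then solubility was tested in culture media. A minimum concentration of 0.5 mg/ml in media was required before biological evaluation.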

[9] = Antiproliferative activity against P-gp expressing human DLKP-A cells assessed as cell proliferation at 5 uM after 5 days by acid phosphatase assay; format: functional; conditions: 120 h, read-out: Activity; outline: as §2
[10] = test system: HT-144; assay: Antiproliferative activity against human HT144 cells assessed as cell proliferation at 20 uM after 5 days by acid phosphatase assay; format: functional; conditions: HT-144, 120 h, read-out: Activity; outline: as §2
[11] = Solubility of the compound in cell media; conditions: cell culture media
[12] = Antiproliferative activity against MRP1-expressing human DLKP cells assessed as cell proliferation at 0.01 uM after 5 days by acid phosphatase assay; format: functional; conditions: 120 h, read-out: Activity; outline: as §2
[13] = test system: HT-144; assay: Antiproliferative activity against human HT144 cells assessed as cell proliferation at 0.005 uM after 5 days by acid phosphatase assay; format: functional; conditions: HT-144, 120 h, read-out: Activity; outline: as §2
[14] = Antiproliferative activity against P-gp expressing human DLKP-A cells assessed as cell proliferation at 1.5 uM after 5 days by acid phosphatase assay; format: functional; conditions: 120 h, read-out: Activity; outline: as §2
[15] = Aqueous solubility of the compound; format: physicochemical; conditions: buffer
[16] = Antiproliferative activity against MRP1-expressing human DLKP cells assessed as cell proliferation at 10 uM after 5 days by acid phosphatase assay; format: functional; conditions: 120 h, read-out: Activity; outline: as §2
[17] = Antiproliferative activity against P-gp expressing human DLKP-A cells assessed as cell proliferation at 10 uM after 5 days by acid phosphatase assay; format: functional; conditions: for growth at 10 µM: Homo sapiens, DLKP-A, 120 h, read-out: Activity; outline: as §2
[18] = test system: HL-60(TB); assay: Anticancer activity against human HL-60(TB) cells; format: functional, cell-based
Outline: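 Tested in the DTP 60 human tumour cell line panel, which covers leukaemia, lung, colon, CNS, melanoma, ovarian, renal, prostate and breast lines. GI50, IC50, LC50 and TGI were calculated for each cell line.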

[19] = test system: EKVX; assay: Anticancer activity against human EKVX cells; format: functional, cell-based
Outline: (§3)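 NCI 60 human tumour cell line panel; GI50, IC50, LC50 and TGI values calculated for each cell line.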

[20] = test system: HT-29; assay: Anticancer activity against human HT-29 cells; format: functional, cell-based; outline: as §3
[21] = test system: SNB-75; assay: Anticancer activity against human SNB75 cells; format: functional, cell-based; outline: as §3
[22] = test system: SK-MEL-28; assay: Anticancer activity against human SK-MEL-28 cells; format: functional, cell-based; outline: as §3
[23] = test system: SK-OV-3; assay: Anticancer activity against human SKOV3 cells; format: functional, cell-based; outline: as §3
[24] = test system: RXF 393; assay: Anticancer activity against human RXF393 cells; format: functional, cell-based; outline: as §3
[25] = test system: DU-145; assay: Anticancer activity against human DU145 cells; format: functional, cell-based; outline: as §3
[26] = test system: T47D; assay: Anticancer activity against human T47D cells; format: functional, cell-based; outline: as §3

`Fc1ccc(/C=C/c2cc(F)cc(F)c2)cc1` showed a growth at 100 µM [1] of 82%, a growth at 100 µM [2] of 101% and a growth at 100 µM [3] of 111%.
`Oc1ccc(/C=C/c2cc(F)cc(F)c2)cc1` showed a growth at 5 µM [4] of 74%, an IC50 [5] of 6 µM and an IC50 [6] of 14 µM. The IC50 [7] was 59 µM, the solubility [8] was “Soluble” and the growth at 5 µM [9] was 85%. For the same compound, the growth at 20 µM [10] was 105% and the solubility [11] was “Soluble”.
Compound `COc1cccc2c1C(=O)c1c(O)c3c(c(O)c1C2=O)C[C@@](O)(C(=O)CO)C[C@@H]3O[C@H]1C[C@H](N)[C@@H](O)[C@H](C)O1` [EPIRUBICIN] has a growth at 0.01 µM [12] of 64%, a growth at 0.005 µM [13] of 91% and a growth at 1.5 µM [14] of 66%.
Work on `CC(=O)Oc1cc(O)cc(/C=C/c2ccc(F)cc2)c1` yielded a growth at 5 µM [4] of 98%, an IC50 [5] of 21 µM and an IC50 [6] of 21 µM. For the same compound, the IC50 [7] was 54 µM, the solubility [8] was “Soluble” and the growth at 5 µM [9] was 90%. The growth at 20 µM [10] was 110% and the solubility [11] was “Soluble”.
With `NCC(=O)Nc1ccc(/C=C/c2cc(F)cc(F)c2)cc1.O=C(O)C(F)(F)F` the solubility [15] was “Soluble” and the solubility [8] was “Soluble”.
For `COc1cc(/C=C/c2ccc(F)cc2)cc(OC)c1`, the growth at 100 µM [1] was 67%, the growth at 100 µM [2] was 60% and the growth at 100 µM [3] was 105%.
`O=C(Nc1cc(/C=C/c2ccc(F)cc2)cc(NC(=O)C(F)(F)F)c1)C(F)(F)F` showed a growth at 10 µM [16] of 95%, an IC50 [5] of 28 µM and an IC50 [6] of 20 µM. For the same compound, the solubility [8] was “Soluble”, the growth at 10 µM [17] was 84% and the solubility [11] was “Soluble”.
In the case of `Oc1ccc(/C=C/c2cc(O)cc(O)c2)cc1` [RESVERATROL], the growth at 10 µM [16] is reported as 38%, the IC50 [5] is reported as 10 µM and the IC50 [6] is reported as 15 µM. It also gave an IC50 [7] of 40 µM, an Activity [17] of 66% and a growth at 10 µM [17] of 67%. The growth at 20 µM [10] was 100%.
`CC(=O)Oc1ccc(/C=C/c2cc(F)cc(F)c2)cc1` showed a growth at 5 µM [4] of 52%, an IC50 [5] of 7 µM and an IC50 [6] of 10 µM. For the same compound, the IC50 [7] was 36 µM, the solubility [8] was “Soluble” and the growth at 5 µM [9] was 50%. The growth at 20 µM [10] was 85%, the growth at 100 µM [1] was 22% and the growth at 100 µM [2] was 7%. The growth at 100 µM [3] was 1%, the GI50 [18] was 117 µM and the IC50 [18] was 54.6 µM. It also gave a GI50 [19] of 117 µM, an IC50 [19] of 78.7 µM and a GI50 [20] of 80.6 µM. It also gave an IC50 [20] of 73.7 µM, a GI50 [21] of 90.9 µM and an IC50 [21] of 60.3 µM. The GI50 [22] was 83.1 µM, the IC50 [22] was 70.1 µM and the GI50 [23] was 96.5 µM. For the same compound, the IC50 [23] was 83.1 µM, the GI50 [24] was 202 µM and the IC50 [24] was 75.9 µM. For the same compound, the GI50 [25] was 128 µM, the IC50 [25] was 100 µM and the GI50 [26] was 128 µM. For the same compound, the IC50 [26] was 79.8 µM and the solubility [11] was “Soluble”.
`CC(=O)Oc1cc(/C=C/c2ccc(F)cc2)cc(OC(C)=O)c1` gave a growth at 5 µM [4] of 100%, an IC50 [5] of 25 µM and an IC50 [6] of 19 µM. For the same compound, the IC50 [7] was 56 µM, the solubility [8] was “Soluble” and the growth at 5 µM [9] was 89%. For the same compound, the growth at 20 µM [10] was 100% and the solubility [11] was “Soluble”.
With `Nc1cc(N)cc(/C=C/c2ccc(F)cc2)c1` the growth at 10 µM [16] was 87%, the IC50 [5] was over 50 µM and the IC50 [6] was over 50 µM. The solubility [8] was “Soluble”, the growth at 10 µM [17] was 98% and the solubility [11] was “Soluble”.
For `CC(=O)Nc1ccc(/C=C/c2cc(F)cc(F)c2)cc1`, the growth at 10 µM [16] was 75%, the IC50 [5] was 39 µM and the solubility [8] was “Soluble”. The growth at 10 µM [17] was 78% and the solubility [11] was “Soluble”.
`CC(=O)Nc1cc(/C=C/c2ccc(F)cc2)cc(NC(C)=O)c1` gave a growth at 10 µM [16] of 94%, an IC50 [5] of 50 µM and an IC50 [6] of over 50 µM. The solubility [8] was “Soluble”, the growth at 10 µM [17] was 96% and the solubility [11] was “Soluble”.
With `COc1ccc(/C=C/c2cc(F)cc(F)c2)cc1` the growth at 100 µM [1] was 84%, the growth at 100 µM [2] was 105% and the growth at 100 µM [3] was 111%.
